According to ChEMBL document CHEMBL1123384, “Studies of the antitumor activity of (2-alkoxyalkyl)- and (2-alkoxyalkenyl)phosphocholines” (J Med Chem, 1986):
≈ marks a conversion by molar mass, not a printed value. Calls of active or inactive are those of the source. No cut-off for these calls is given here.

How the values were obtained:
CCRF-CEM = assay: In vitro inhibition of CCRF-CEM cell proliferation; type: functional, cell-based; conditions: Homo sapiens
Procedure, shortened: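 Human leukaemia CCRF-CEM cells were grown in RPMI 1640 with 10% dialysed FBS, 16 mM HEPES and 8 mM MOPS, at 4.8 × 10^4 cells per well, in duplicate with several concentrations. Compounds came from a 4 mg/mL Me2SO (or ethanol) stock. After 72 h of continuous exposure (5% CO2), cells were counted on a Coulter counter. IC50 was read from dose–response curves against untreated controls.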

X5563 [1] = assay: Compound was tested in vivo for inhibition of tumor growth of X5,563 myeloma at dose of 70 mg/kg; Number of toxic deaths over total number of mice per group (T/C), 9/10; type: functional; conditions: Mus musculus
X5563 [2] = assay: Compound was tested in vivo for inhibition of tumor growth of X5,563 myeloma at dose of 50 mg/kg; Number of toxic deaths over total number of mice per group (T/C), 1/10; type: functional; conditions: Mus musculus
X5563 [3] = assay: Compound was tested in vivo for inhibition of tumor growth of X5,563 myeloma at dose of 70 mg/kg; Number of toxic deaths over total number of mice per group (T/C), 2/10; type: functional; conditions: Mus musculus
Mus musculus [4] = organism: Mus musculus; assay: Compound was evaluated for the induction of cytotoxic macrophages at concentration of 0.1 ug/mL; type: functional
Procedure, shortened: (§1)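 Peptone-elicited peritoneal macrophages were taken from C3Heb/FeJ mice (6–8 weeks) 3 days after ip peptone broth. About 4 × 10^5 cells per well were made adherent (90 min) and washed. Compound (3 mg/mL Me2SO stock, diluted in RPMI-1640 + 20% FCS) was added with 4 × 10^4 P815 mastocytoma cells, about 10:1 macrophage:target, at 37 °C, 5% CO2. After 48 h, nonadherent cells were counted by trypan blue. % cytotoxicity = (A−B)/A × 100, corrected for direct drug toxicity on targets. Mean of three experiments.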

Mus musculus [5] = organism: Mus musculus; assay: Compound was evaluated for the induction of cytotoxic macrophages at concentration of 1 ug/mL; type: functional; procedure, shortened: as §1
X5563 [6] = assay: Compound was tested in vivo for inhibition of tumor growth of X5,563 myeloma at dose of 17 mg/kg; Number of toxic deaths over total number of mice per group (T/C), 1/10; type: functional; conditions: Mus musculus
X5563 [7] = assay: Compound was tested in vivo for inhibition of tumor growth of X5,563 myeloma at dose of 25 mg/kg; Number of toxic deaths over total number of mice per group (T/C), 0/10; type: functional; conditions: Mus musculus
Mus musculus [8] = organism: Mus musculus; assay: Compound was evaluated for the induction of cytotoxic macrophages at concentration of 0.01 ug/mL; type: functional; procedure, shortened: as §1
X5563 [9] = assay: Compound was tested in vivo for inhibition of tumor growth of X5,563 myeloma at dose of 35 mg/kg; Number of toxic deaths over total number of mice per group (T/C), 2/9; type: functional; conditions: Mus musculus
P388 = assay: Compound was evaluated for the antitumor activity against P-388 leukemia; Inactive; type: functional, cell-based; conditions: Mus musculus
Procedure, shortened: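 P-388 leukaemia: DBA/2 mice were inoculated ip with 1 × 10^6 cells. Compounds were suspended in 2.5% Emulphor in 0.9% saline and given as indicated. Mean life span of treated groups was compared with controls.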

[10] = Compound was evaluated for the antitumor activity against X5563 plasma cell myeloma for iv administration and days 4,8,12; Number of toxic deaths over total number of mice per group (T/C), 1/10 at dose of 50 mg/kg; type: functional; conditions: Mus musculus
X5563 [11] = assay: Compound was tested in vivo for inhibition of tumor growth of X5,563 myeloma at dose of 25 mg/kg; Number of toxic deaths over total number of mice per group (T/C), 1/10; type: functional; conditions: Mus musculus
C6 = assay: Compound was evaluated for the antitumor activity against C-6 colon for ip administration and daily x 10; 5-day delay schedule; Number of toxic deaths over total number of mice per group (T/C), 1/10 at dose of 17 mg/kg; type: functional; conditions: Mus musculus, 120 h, route intraperitoneal
6C3HED = assay: Compound was evaluated for the antitumor activity against 6C3HED lymphosarcoma for ip administration and daily x 8 schedule; Number of toxic deaths over total number of mice per group (T/C), 0/10 at dose of 35 mg/kg; type: functional; conditions: Mus musculus, route intraperitoneal
X5563 [12] = assay: Compound was tested in vivo for inhibition of tumor growth of X5,563 myeloma at dose of 17 mg/kg; Number of toxic deaths over total number of mice per group (T/C), 0/10; type: functional; conditions: Mus musculus
[13] = Compound was evaluated for the antitumor activity against X5563 plasma cell myeloma for po administration and daily x 10 schedule; Number of toxic deaths over total number of mice per group (T/C), 0/10 at dose of 50 mg/kg; type: functional; conditions: Mus musculus
X5563 [14] = assay: Compound was tested in vivo for inhibition of tumor growth of X5,563 myeloma at dose of 35 mg/kg; Number of toxic deaths over total number of mice per group (T/C), 4/10; type: functional; conditions: Mus musculus
B16 = assay: Compound was evaluated for the antitumor activity against B-16 melanoma; Inactive; type: functional, cell-based; conditions: Mus musculus
C-6 colon (Mus musculus) = assay: Compound was evaluated for the antitumor activity against C-6 colon for ip administration and days 4,8,12; Number of toxic deaths over total number of mice per group (T/C), 1/10 at dose of 50 mg/kg
C3H = assay: Compound was evaluated for the antitumor activity against C3H mammary carcinoma for ip administration and daily x 10 schedule; Number of toxic deaths over total number of mice per group (T/C), 1/10 at dose of 25 mg/kg; type: functional; conditions: Mus musculus, route intraperitoneal
AC755 = assay: Compound was evaluated for the antitumor activity against AC755 breast carcinoma for ip administration and daily x 10 schedule; Number of toxic deaths over total number of mice per group (T/C), 1/7 at dose of 25 mg/kg; type: functional; conditions: Mus musculus, route intraperitoneal
[15] = Compound was evaluated for the antitumor activity against X5563 plasma cell myeloma for ip administration and days x10; Number of toxic deaths over total number of mice per group (T/C), 0/10 at dose of 25 mg/kg; type: functional; conditions: Mus musculus, route intraperitoneal
M-5 = assay: Compound was evaluated for the antitumor activity against M-5 ovarian carcinoma for ip administration and daily x 10; % day delay schedule.; type: functional, Mus musculus
X5563 [16] = assay: Compound was tested in vivo for inhibition of tumor growth of X5,563 myeloma at dose of 25 mg/kg; Number of toxic deaths over total number of mice per group (T/C), 2/10; type: functional; conditions: Mus musculus
X5563 [17] = assay: Compound was tested in vivo for inhibition of tumor growth of X5,563 myeloma at dose of 17 mg/kg; Number of toxic deaths over total number of mice per group (T/C), 3/10; type: functional; conditions: Mus musculus
[18] = Compound was tested in vivo for inhibition of tumor growth of X5,563 myeloma at dose of 35 mg/kg; Number of toxic deaths over total number of mice per group (T/C), 3/10; type: functional; conditions: Mus musculus, X5563
X5563 [19] = assay: Compound was tested in vivo for inhibition of tumor growth of X5,563 myeloma at dose of 50 mg/kg; Number of toxic deaths over total number of mice per group (T/C), 9/10; type: functional; conditions: Mus musculus
X5563 [20] = assay: Compound was tested in vivo for inhibition of tumor growth of X5,563 myeloma at dose of 35 mg/kg; Number of toxic deaths over total number of mice per group (T/C), 0/9; type: functional; conditions: Mus musculus
X5563 [21] = assay: Compound was tested in vivo for inhibition of tumor growth of X5,563 myeloma at dose of 25 mg/kg; Number of toxic deaths over total number of mice per group (T/C), 0/9; type: functional; conditions: Mus musculus
X5563 [22] = assay: Compound was tested in vivo for inhibition of tumor growth of X5,563 myeloma at dose of 5 mg/kg; Number of toxic deaths over total number of mice per group (T/C), 4/10; type: functional; conditions: Mus musculus

CCCCCCCC/C=C\CCCCCCCC(COP(=O)([O-])OCC[N+](C)(C)C)OCC (centres undefined)
IC50 (CCRF-CEM): 1.6 µg/mL (≈ 3.25 µM)
inhibition in vivo at 70 mg/kg (X5563 [1]): 67%
inhibition in vivo at 50 mg/kg (X5563 [2]): 47%

CCCCC/C=C\C/C=C\CCCCCCCC(COP(=O)([O-])OCC[N+](C)(C)C)OCC (centres undefined)
IC50 (CCRF-CEM): 6 µg/mL (≈ 12.3 µM)
inhibition in vivo at 70 mg/kg (X5563 [3]): 31%

CCCCCCCCCCCCCCCCCCC(COP(=O)([O-])OCC[N+](C)(C)C)OC (centres undefined)
IC50 (CCRF-CEM): 1.5 µg/mL (≈ 3.04 µM)

CCCCCCCCCCC(COP(=O)([O-])OCC[N+](C)(C)C)OCC (centres undefined)
Macrophage cytotoxicity (Mus musculus [4]): 2%
IC50 (CCRF-CEM): 55 µg/mL (≈ 139 µM)
Macrophage cytotoxicity (Mus musculus [5]): 32%
inhibition in vivo at 17 mg/kg (X5563 [6]): 41%
inhibition in vivo at 25 mg/kg (X5563 [7]): 39%
Macrophage cytotoxicity (Mus musculus [8]): 1%
inhibition in vivo at 35 mg/kg (X5563 [9]): 45%

CCCCCCCCCCCCCCCCCCC(COP(=O)([O-])OCC[N+](C)(C)C)OCC (centres undefined)
inhibition (P388): inactive
inhibition in vivo at 50 mg/kg [10]: 43%
inhibition in vivo at 25 mg/kg (X5563 [11]): 80%
Macrophage cytotoxicity (Mus musculus [4]): 37%
IC50 (CCRF-CEM): 0.8 µg/mL (≈ 1.58 µM)
Macrophage cytotoxicity (Mus musculus [5]): 29%
inhibition in vivo at 17 mg/kg (C6): 56%
inhibition in vivo at 35 mg/kg (6C3HED): 85%
inhibition in vivo at 17 mg/kg (X5563 [12]): 65%
inhibition in vivo at 50 mg/kg [13]: 56%
inhibition in vivo at 35 mg/kg (X5563 [14]): 95%
inhibition (B16): inactive
inhibition in vivo at 50 mg/kg (C-6 colon (Mus musculus)): 31%
inhibition in vivo at 25 mg/kg (C3H): 37%
inhibition in vivo at 25 mg/kg (AC755): 42%
inhibition in vivo at 25 mg/kg [15]: 77%
Inhibition (M-5): 22%
Macrophage cytotoxicity (Mus musculus [8]): 1%

CCCCCCCCCCCCCCCCCCCCCCCC(COP(=O)([O-])OCC[N+](C)(C)C)OCC (centres undefined)
Macrophage cytotoxicity (Mus musculus [4]): 2%
Macrophage cytotoxicity (Mus musculus [5]): 0%
Macrophage cytotoxicity (Mus musculus [8]): 0%

CCCCCCCCCCCCCCCCCC[C@@H](O)COP(=O)([O-])OCC[N+](C)(C)C
IC50 (CCRF-CEM): > 20 µg/mL

CCCCCCCCCCCCCCC(COP(=O)([O-])OCC[N+](C)(C)C)OCC (centres undefined)
IC50 (CCRF-CEM): 5.4 µg/mL (≈ 12 µM)
inhibition in vivo at 25 mg/kg (X5563 [16]): 17%
inhibition in vivo at 35 mg/kg (X5563 [14]): 80%
inhibition in vivo at 17 mg/kg (X5563 [17]): 7%

CCCCCCCCCCCCCCCCCC[C@H](COP(=O)([O-])OCC[N+](C)(C)C)OC(C)=O
Macrophage cytotoxicity (Mus musculus [4]): 0%
IC50 (CCRF-CEM): 0.9 µg/mL (≈ 1.73 µM)
Macrophage cytotoxicity (Mus musculus [5]): 23%
inhibition in vivo at 35 mg/kg [18]: 68%
inhibition in vivo at 50 mg/kg (X5563 [19]): 100%
inhibition in vivo at 25 mg/kg (X5563 [16]): 39%
inhibition in vivo at 17 mg/kg (X5563 [12]): 57%
Macrophage cytotoxicity (Mus musculus [8]): 0%

CCCCCCC(COP(=O)([O-])OCC[N+](C)(C)C)OCC (centres undefined)
inhibition in vivo at 35 mg/kg (X5563 [20]): 17%
Macrophage cytotoxicity (Mus musculus [4]): 0%
IC50 (CCRF-CEM): > 200 µg/mL
Macrophage cytotoxicity (Mus musculus [5]): 0%
inhibition in vivo at 17 mg/kg (X5563 [12]): 17%
inhibition in vivo at 25 mg/kg (X5563 [21]): 16%
Macrophage cytotoxicity (Mus musculus [8]): 0%

CCCCCCCCCCCCCCCCOC[C@H](COP(=O)([O-])OCC[N+](C)(C)C)OCC
inhibition in vivo at 5 mg/kg (X5563 [22]): 18%
Macrophage cytotoxicity (Mus musculus [4]): 5%
IC50 (CCRF-CEM): 2.9 µg/mL (≈ 5.69 µM)
Macrophage cytotoxicity (Mus musculus [5]): 31%
Macrophage cytotoxicity (Mus musculus [8]): 4%
